RBBP9 inhibitor – blocks human serine hydrolase RBBP9; recombinant RBBP9, FP-Rh probe fluorescence polarization; AID 1515; 0.2% of 220,000 active; O75884; inhibition, % at 7.94 µM;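 active = inhibition above the campaign mean of all tested compounds plus 3 SD, cut at about 14% in these data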;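 also: plate controls were DMSO wells with RBBP9 for no effect and wells lacking RBBP9 protein for full effect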
Target sequence (O75884 whole entry, looked up): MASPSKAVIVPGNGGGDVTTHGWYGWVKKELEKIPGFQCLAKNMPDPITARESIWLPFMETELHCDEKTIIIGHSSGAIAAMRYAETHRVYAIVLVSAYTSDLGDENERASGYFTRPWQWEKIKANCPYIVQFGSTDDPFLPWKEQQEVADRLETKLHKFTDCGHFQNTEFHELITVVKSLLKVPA
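System: RBBP9 protein / Quantity: 2.5 µM RBBP9 dispensing solution, before mixing / Also added: Serine-hydrolase probe FP-Rh, 375 nM pre-mixing / Dosing: 7.94 µM single dose, 0.794% DMSO / Timing: enzyme-compound preincubation 30 min, then probe labeling 45 min, 25 °C / Signal: FP readout at 525/598 nm / Controls: DMSO-treated enzyme wells and wells lacking RBBP9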
UBC9 SUMO inh – SUMOylation inhibition; 0.36% of 290,000 active; HTRF SUMOylation assay, SAE1/SAE2 + UBC9, in vitro; P63279; inhibition, % at 35 µM; AID 2006; in the data active = inhibition above about 50%, passing the limit was not always enough
UBC13 inh – blocks human UBC13 polyubiquitin chain formation. inhibition, % at 20 µM. 0.47% of 330,000 active. P61088. TR-FRET. AID 485273; in the data active = inhibition above about 45%, passing the limit was not always enough
Target sequence (P61088 whole entry, looked up): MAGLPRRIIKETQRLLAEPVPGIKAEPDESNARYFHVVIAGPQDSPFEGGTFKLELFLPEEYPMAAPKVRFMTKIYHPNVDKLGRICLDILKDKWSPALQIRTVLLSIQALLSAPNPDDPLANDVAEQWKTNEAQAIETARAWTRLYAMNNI
PREPL inh – inhibits the human prolyl oligopeptidase-like enzyme | 0.68% of 320,000 active | Q4J6C6 | AID 2751 | inhibition, % at 5.96 µM | recombinant PREPL, fluorescence polarization activity-based probe; in the data active = inhibition above about 43%;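 also: 0% = enzyme with DMSO and 100% = wells lacking enzyme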
ALR H2O2 inh – inhibitors of human sulfhydryl oxidase ALR. P55789. purified ALR, DTT oxidation, H2O2 HRP-luminol luminescence. inhibition, % (test concentration not listed). 3.8% of 290,000 active. AID 485317;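 active = mean replicate inhibition above about 79%, with every replicate also reaching it, limit read from the data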
Target sequence (P55789 whole entry, looked up): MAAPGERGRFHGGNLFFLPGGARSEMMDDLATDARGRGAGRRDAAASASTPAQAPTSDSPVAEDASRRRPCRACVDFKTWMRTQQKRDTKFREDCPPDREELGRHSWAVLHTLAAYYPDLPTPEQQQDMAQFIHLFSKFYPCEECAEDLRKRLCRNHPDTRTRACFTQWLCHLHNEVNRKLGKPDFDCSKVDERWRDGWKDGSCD
Rin1-Abl PPI inh – blocks binding of human Rin1 to Abl; P00519+Q13671; TR-FRET Rin1/Abl binding, biochemical; inhibition, % at 7.35 µM; 0.4% of 360,000 active; AID 588664; in the data active = inhibition above about 5%, passing the limit was not always enough
The depositor's hits bear a star; · = no result given. Only some compounds are listed: those with a hit (about 4.3% of all), similar ones and a draw of the others.

SMILES | RBBP9 inhibitor | UBC9 SUMO inh | UBC13 inh | PREPL inh | ALR H2O2 inh | Rin1-Abl PPI inh
CCN(CC)S(=O)(=O)c1ccc(Cl)c(C(=O)OC2CC(C)OC2=O)c1 (centres undefined) | · | -4.0 | 4.9 | -4.8 | 3.3 | 0.5
CC(NC(=O)CCNC(=O)c1ccc(C(C)(C)C)cc1)c1ccccc1 (centres undefined) | · | · | 10.9 | 4.1 | -9.6 | 2.0
Cc1ccc(-c2nnnn2C2C/C(=N\NC(N)=S)C3OCC2O3)cc1 (centres undefined) | -6.1 | 10.7 | 5.2 | 3.0 | 5.8 | 3.6
COc1ccc(C2(CNS(=O)(=O)c3ccccc3)CCOCC2)cc1 | -0.3 | 5.5 | 2.9 | 2.5 | -1.2 | 0.6
Cc1ccc(-c2nc3cc(N)ccc3o2)cc1 | -5.1 | 51.5* | 7.6 | 11.9 | -8.1 | -2.2
CN(C(=S)NC(=O)c1ccccc1Br)C1CCCCC1 | -5.7 | -16.9 | 3.0 | 23.1 | 98.5* | 4.2
Cc1nc(SCc2ccc(C(=O)O)cc2)nc2c1CCCC2 | -3.2 | 15.4 | -1.9 | -10.6 | 95.9* | 0.1
COc1ccccc1NC(=S)Nc1ccccn1 | 4.3 | 10.2 | -4.1 | 11.7 | 81.9* | -0.1
c1coc(CSSCc2ccco2)c1 | · | · | -3.3 | -3.8 | 98.3* | 2.8
Cc1ccc(S(=O)(=O)/N=C2/C=C(Sc3ncn[nH]3)C(=O)c3ccccc32)c(C)c1 | 2.7 | 95.5* | · | 11.9 | -5.2 | ·
Cc1ccc(CNC(=O)C2CCCN2S(=O)(=O)c2ccc(Cl)cc2)cc1 (centres undefined) | · | 6.6 | 2.5 | 0.7 | · | -1.3
CC(C(=O)Nc1ccc(N(C)C)cc1)N1C(=O)c2ccccc2S1(=O)=O (centres undefined) | · | · | 2.7 | 11.4 | 98.8* | -1.9
COc1ccc(CCNC(=O)CC2SC(=NCCC(C)C)NC2=O)cc1OC (centres undefined) | -5.3 | -19.5 | 20.1 | -6.4 | -12.3 | 2.4
COc1ccc(CNC(=O)c2ccc(Cl)c(S(=O)(=O)N3CCOCC3)c2)cc1OC | · | · | 11.8 | 3.0 | -0.3 | -0.4
O=C(c1cc(-c2cccc(Cl)c2)on1)N1CCN(c2ccc(F)cc2)CC1 | · | 3.9 | 8.0 | -9.9 | · | 3.9
Cc1ccn2c(NC3CCCCC3)c(C(C)C)nc2c1 | -8.1 | 7.7 | 13.7 | 6.9 | 99.1* | -4.1
O=S(=O)(NC1=NCCCCC1)c1cc(F)ccc1F | · | · | -11.9 | 12.6 | · | -0.2
CC1CN2C(c3ccc(Cl)cc3)=CSC2=N1 (centres undefined) | · | 10.9 | -2.2 | -0.8 | 99.3* | 0.1
CC(C(=O)Nc1ccc(S(N)(=O)=O)cc1)N1CCc2ccccc21 (centres undefined) | -5.5 | -9.7 | 1.7 | 7.8 | 98.8* | -2.4
Cc1cc(C)nc(NNC2=CC(=[N+]3CCCCC3)CC(C)(C)C2)n1 | -2.0 | -3.3 | -19.8 | 25.1 | 98.8* | -1.7
O=C(CCN1C(=O)C2C3C=CC(C3)C2C1=O)N1CCN(c2ccc(F)cc2)CC1 (centres undefined) | -2.2 | 4.7 | -9.2 | 22.2 | 97.3* | -0.6
O=C(COC(=O)/C=C/c1ccc(Cl)cc1Cl)NCc1ccco1 | -10.7 | 9.6 | -13.2 | 1.0 | -1.9 | -2.5
COC(=O)c1ccc(/C=C/C(=O)c2ccc(OC)c(OC)c2)cc1 | -3.4 | 13.0 | -2.7 | 8.4 | 98.6* | -0.1
CNc1cncc(-c2cccc(OC)c2F)n1 | · | · | · | · | · | -4.6
CC(=O)c1ccc(OC(=O)CCc2nc3ccccc3s2)cc1 | -10.5 | 5.6 | 12.0 | 0.5 | 92.9* | 2.7
SMILES | RBBP9 inhibitor | UBC9 SUMO inh | UBC13 inh | PREPL inh | ALR H2O2 inh | Rin1-Abl PPI inh
Cc1ccc(NC(=O)Cc2c(C(=O)O)n(C)c3ccccc23)cc1F | -0.3 | 40.7 | -5.7 | 2.3 | 13.9 | 0.2
CN1CCN(NC(=S)Nc2ccc(OC(F)F)cc2)CC1 | 5.7 | -13.4 | -1.7 | 21.6 | 14.7 | -1.9
Cn1c2nc(=O)n(-c3ccccc3)c(=O)c-2nc2c1CCCC2 | · | · | · | · | · | 9.1*
CC(=O)Nc1ccc(NC(=O)Cn2c(=O)n(-c3ccccc3)c(=O)c3oc4ccccc4c32)cc1 | -10.2 | -4.8 | 12.8 | 0.0 | 1.4 | -0.8
CC(c1n[nH]c(=S)n1-c1ccc(Cl)cc1)N(C)C (centres undefined) | -4.8 | -3.2 | -6.3 | 9.8 | 40.9 | 0.6
Clc1ccc(-c2nc3cnccn3c2NC2CCCC2)cc1 | -5.8 | 45.2 | 20.4 | 15.0 | 98.7* | 2.4
CC(=O)NC12CC3CC(C1)CC(C(=O)Nc1nc4ccc(F)cc4s1)(C3)C2 | · | -1.1 | 1.0 | -3.8 | 86.2* | -2.7
CC1CCN(c2ccc(NC(=O)Cc3ccccc3)cc2)CC1 | -0.5 | 13.0 | -2.2 | 6.2 | -9.1 | 2.3
CCn1c(-c2cc(OC)c(OC)c(OC)c2)n[nH]c1=S | -2.3 | 5.4 | -0.7 | -1.4 | 96.8* | -1.2
CCn1cnc2cc(NCc3cccc(OC)c3O)ccc21 | 1.6 | -4.0 | 4.5 | 5.1 | 94.4* | 7.2
CCOC(=O)c1c(/N=C/c2cc(C)ccc2O)sc2c1CCN(C)C2 | 2.8 | 8.9 | -3.7 | 5.2 | 97.8* | 6.4
O=C(NC(c1ccc(F)cc1)c1ccc2ccccc2n1)C1CCN(CCOc2ccc(Cl)cc2)CC1 (centres undefined) | · | · | · | · | · | 0.2
C=CCn1c(SCC(=O)Nc2ccc(Br)cc2)nc(O)cc1=O | · | · | · | · | · | -6.2
S=C(NCCCN1CCOCC1)Nc1ccc(Cl)cc1Cl | -6.4 | 2.9 | -14.2 | 7.0 | 1.7 | -1.0
CCN(CC)C(=O)c1ccccc1NC(=O)c1cccc(S(=O)(=O)N(CC)CC)c1 | -4.1 | 5.3 | -13.3 | -8.7 | -20.4 | 3.6
COc1ccc(N2CCN(C(=O)CSc3ncn[nH]3)CC2)cc1 | · | · | 4.6 | 15.4 | 99.1* | -1.7
COc1ccccc1Nc1nc(C)cs1 | -1.5 | -14.1 | -2.3 | 18.8 | 99.3* | 1.5
CC(=O)Nc1ccc(C2=CC(=O)C[C@H](c3ccc4c(c3)OCO4)C2)cc1 | · | · | -15.5 | -9.7 | 26.4 | 0.6
CN1C(=O)CC(N2CCN(C(c3ccccc3)c3ccccc3)CC2)C1=O (centres undefined) | 0.1 | 18.3 | 5.4 | -2.1 | -2.6 | -0.1
COc1ccc(N2CCN(C(=O)CCN3C(=O)C4C5C=CC(C5)C4C3=O)CC2)cc1 (centres undefined) | -10.0 | -1.4 | 6.9 | 8.0 | 68.3 | -1.5
Cc1ccc2c(c1)c1c(n2CC(O)CNC(C)(C)C)CCCC1 (centres undefined) | 2.1 | 1.6 | · | · | · | -1.9
CCN(CC)c1ncnc2c1ncn2[C@H]1CN(Cc2cccnc2)C[C@@H](CO)O1 | · | · | · | · | · | 2.9
Cn1c(=O)c(C(=O)CCl)c(N)n(Cc2ccccc2)c1=O | -8.8 | 10.5 | 3.2 | -0.1 | 21.9 | 4.1
CSc1nccn1CC(=O)Nc1ccc(F)cc1 | 1.2 | -3.2 | 3.7 | 0.3 | 98.4* | -0.8
COc1cccc(C(=O)NNC(=O)CCN2CCN(c3ccccc3)CC2)c1 | · | · | 13.6 | 20.6 | 85.8* | 2.8
CN(C)c1cccc(C(=O)Nc2cccc(F)c2)c1 | -8.0 | 2.4 | 4.8 | 4.1 | 98.2* | -3.1

Screens (PubChem BioAssay)
